Bioassay records as filed in PubChem.
Sampled rows, rich in hits. Any-hit rate of the full collection: about 2.7%.
TCR-CD3 inh: blocks the human TCR-CD3 interaction; TAMRA-labeled TCR probe fluorescence, biochemical; inhibition, % at 9.4 µM; hit rate 0.37% among 360,000; in the data active = inhibition above about 19%;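 note: recombinant mutant TCR 2C K166C tagged with TAMRA read by polarization; 0% = receptor in buffer alone and 100% = receptor with positive control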
PRMT1 inh: inhibitors of human PRMT1 | recombinant PRMT1, activity-based probe fluorescence polarization | inhibition, % at 2.79 µM | hit rate 1.3% among 370,000 | AID 652257;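 active = inhibition above about 21% made by adding two undisclosed values, limit read from the data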
HTRA1 inh: inhibitors of human serine peptidase HTRA1 | recombinant HTRA1, FP-rhodamine activity-based probe, fluorescence polarization | inhibition, % at 5.96 µM | hit rate 0.5% among 340,000; in the data active = inhibition above about 36%;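 note: 0% = enzyme with DMSO and 100% = wells lacking enzyme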
SIAE primary: inhibitors of human sialic acid acetylesterase SIAE; Q9HAT2; SIAE FP-Rh probe binding, fluorescence polarization; inhibition, % at 9.66 µM; hit rate 0.69% among 370,000;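 active = inhibition above a cutoff: mean of compounds within the control limits plus 3 SD of those, cut at about 17% in these data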;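 note: 0% = plate median of compound wells and 100% = probe without SIAE protein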
mABHD4 FP: inhibitors of mouse ABHD4; Q8VD66; hit rate 0.54% among 370,000; purified mABHD4, FP-Rh probe fluorescence polarization; AID 720543; inhibition, % at 8.92 µM;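 active = inhibition exceeding the mean over every tested compound plus 3 SD, cut at about 30% in these data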;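 note: 0% = plate median of compound wells and 100% = S159A mutant with DMSO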
Target sequence (Q8VD66 whole entry, looked up): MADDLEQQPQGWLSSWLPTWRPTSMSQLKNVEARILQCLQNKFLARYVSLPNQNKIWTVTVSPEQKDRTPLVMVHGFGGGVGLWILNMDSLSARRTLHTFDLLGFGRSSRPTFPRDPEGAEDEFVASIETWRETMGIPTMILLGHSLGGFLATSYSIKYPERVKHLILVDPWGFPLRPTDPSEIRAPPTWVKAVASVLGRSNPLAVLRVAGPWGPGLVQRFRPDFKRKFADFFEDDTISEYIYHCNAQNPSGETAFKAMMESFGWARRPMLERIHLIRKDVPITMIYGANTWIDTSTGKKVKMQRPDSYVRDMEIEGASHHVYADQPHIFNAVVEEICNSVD
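Assay system: mouse ABHD4 enzyme, wild type / Also added: fluorescent activity-based probe FP-Rh / Doses: single nominal dose of 8.92 µM, 0.89% DMSO final / Timing: 45 min compound pre-incubation plus 60 min probe step, 25 °C / Signal: FP readout, ex 525 nm / em 598 nm / Control set: S159A mutant/DMSO as 100%, compound-well median as 0%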
HTRA1 inh conf: HTRA1 (human) inhibition, confirmation; shares compounds with HTRA1 inh; recombinant HTRA1, FP-rhodamine activity-based probe, fluorescence polarization; inhibition, % at 5.96 µM; hit rate 66% among 1,600; AID 540248;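 active = mean inhibition over three repeats above a set limit taken from the earlier primary screen, cut at about 37% in these data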;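 note: 0% = HTRA1 with DMSO and 100% = wells lacking HTRA1; inhibitors block probe binding so polarization drops and inhibition rises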
* = called active by the depositor; / = no result given; + = active, no number.

SMILES	TCR-CD3 inh	PRMT1 inh	HTRA1 inh	SIAE primary	mABHD4 FP	HTRA1 inh conf
CC1Cc2ccccc2N1C(=O)COC(=O)c1c2c(nc3ccccc13)CCCCC2 (centres undefined)	-2	-2	-37	-14	-6	/
O=C(Nc1nnc(-c2ccc(Br)cc2)o1)c1ccco1	/	/	1	/	/	/
COc1ccc(CNC(=O)O[C@H]2CC[C@@]34CCCN3C(=O)CCC[C@H]4[C@H]2C)cc1OC	/	-2	/	12	2	/
Cc1cc(-c2n[nH]c(=S)n2N=Cc2ccc(-c3ccccc3)cc2)n[nH]1	/	8	/	5	-1	/
Nc1sc(Cc2ccccc2)cc1C(=O)c1c(-c2ccccc2)[nH]c2ccccc12	-5	14	/	0	-12	/
COc1cccc(C2Nc3c(F)cc(Br)cc3C3C=CCC32)c1OC (centres undefined)	2	-3	44*	2	1	-19
Cc1ccc2c(Cl)cc(Cl)c(O)c2n1	-4	-5	40*	11	5	47*
Oc1ccc(/C=N/Nc2cccc3cccnc23)c(O)c1	-5	9	47*	7	29	33
O=C(NC(C(=O)N/N=C/c1cccc2ccccc12)c1n[nH]c(=O)c2ccccc12)c1ccccc1 (centres undefined)	9	0	-72	-137	-88	/
O=C(Nc1ccc2[nH]ccc2c1)c1cc(-c2ccc(Cl)cc2)nc2ccccc12	/	9	/	-18	-31	/
Cc1cc(C)cc(-n2c(C)c3c(C)nnc(C)c3c2C)c1	5	2	40*	4	-6	12
CN1CCCCC(NC(=O)c2ccc(F)c(F)c2)C1=O (centres undefined)	1	-2	/	1	-3	/
CC(=O)OC(C)C1C2=C(C(=O)CC1(C)O)C(=O)c1c(ccc(-c3ccc4c(c3O)C(=O)C3=C(C4=O)C(C(C)OC(C)=O)C(C)(O)CC3=O)c1O)C2=O (centres undefined)	0	10	48*	1	47*	87*
CC1(C)Cc2ccccc2C(N/N=C/c2ccc(Cl)cc2)=N1	3	-5	-1	3	2	/
COC(=O)c1ccc(N)cc1O	-2	0	-4	8	-2	/
CCOC(=O)N1CCN(S(=O)(=O)c2ccc(C(=O)Nc3sc4c(c3C(=O)OC)CCN(C)C4)cc2)CC1	-3	-1	53*	-5	2	49*
CC(C)C(=O)NC(c1ccco1)c1ccc2cccnc2c1O (centres undefined)	-4	-5	20	12	9	/
Cc1ccccc1N1CCN(C2CCCN(C(=O)CCn3cnnn3)C2)CC1 (centres undefined)	5	-2	4	2	-2	/
O=C(COC(=O)c1ccc2ncsc2c1)NC(=O)NCc1ccccc1	3	8	39*	2	-23	30
CCC(=O)NC(c1cccs1)c1ccc2cccnc2c1O (centres undefined)	-10	5	41*	3	6	46*
CCCC(=O)NC(c1cccs1)c1cc(Cl)c2cccnc2c1O (centres undefined)	-4	-3	63*	16	8	56*
C#CCN1C(=O)[C@]2(OC[C@@H]3Cc4ccccc4[C@@H]3C=C2C)c2ccccc21	-1	-5	/	0	-6	/
Cc1cc(NC(=O)CSc2nc3[nH]c(=O)cc(O)c3s2)ccc1Br	-4	8	-24	-16	10	/
COC(=O)c1ccc(-n2c(CCC(=O)O)ccc2-c2ccccc2)cc1	/	/	-10	/	/	/
CCCC(=O)NC(c1ccc(C)cc1)c1ccc2cccnc2c1O (centres undefined)	/	/	45*	/	/	58*
SMILES	TCR-CD3 inh	PRMT1 inh	HTRA1 inh	SIAE primary	mABHD4 FP	HTRA1 inh conf
Cc1ccc(CNc2ccc(N3CCOCC3)cc2)s1	0	1	36*	8	27	3
O=C1CCNc2cc3ccccc3cc21	/	/	41*	/	/	14
COc1cccc2c1NC(C(=O)O)C1CC=CC21 (centres undefined)	/	/	62*	/	/	61*
COC(=O)C(CC(=O)c1ccc(C)cc1)n1nc(C)cc1C (centres undefined)	0	9	4	1	-1	/
O=C(CN1C(=O)/C(=C/c2ccccc2)SC1=S)NNC(=O)c1ccccc1O	18	4	55*	2	-1	42*
COc1ccc2nc3ccccc3nc2c1N	5	13	49*	4	24	17
CCC(=O)NC(c1ccco1)c1cc(Cl)c2ccccc2c1O (centres undefined)	5	3	-4	3	1	/
O=c1[nH]c(=S)[nH]c2c1[C@H](CCc1cccc(Cl)c1)O[C@H](C1CC1)C2	-4	-6	/	1	-4	/
Oc1c(CN2CCN(c3ccccn3)CC2)cc(Cl)c2cccnc12	/	/	39*	/	/	58*
O=C(Oc1ccc(/C=N/NC(=O)c2ccccc2O)cc1)c1ccccc1	1	1	41*	-4	-6	-6
CCOc1ccc(-n2c(SCC(=O)c3ccc4ccccc4c3)nnc2-c2cccc(Cl)c2)cc1	/	1	/	3	-7	/
Cc1ccc(CN2CC=CS2(=O)=O)cc1	-5	-3	/	9	-4	/
Cc1cccc2sc(NNC(=O)c3cc(-c4cccs4)nc4ccccc34)nc12	-11	-2	44*	-4	-1	42*
CCOC(=O)C(C)/C(C)=N/NC(=O)c1cc2ccccc2cc1O (centres undefined)	1	-1	43*	14	18	28
Oc1c(C(Nc2nc3ccccc3s2)c2ccco2)ccc2cccnc12 (centres undefined)	6	1	36*	1	2	40*
CCOc1cc(N2CCOCC2)c(OCC)cc1NC(=O)c1nn(CC)c(=O)c2ccccc12	-3	-7	41*	1	4	45*
COc1ccc(CCNC(=O)CN2C(=O)C(=O)N(C3CCCC3)C2=O)cc1OC	3	0	7	2	0	/
COc1ccc(S(=O)(=O)/N=C2\C=C(Nc3ccc(O)cc3)C(=O)c3ccccc32)cc1	0	4	84*	40*	75*	+
O=C(OCCc1ccccc1)c1cc(O)c(O)c(O)c1	17	6	56*	-13	17	87*
CC(C)c1cc(CN2C(C)COCC2C)cc(C(C)C)c1O (centres undefined)	1	2	-5	6	0	/
O=c1c2ccccc2nc(SCc2ccccc2)n1Cc1ccco1	-4	3	-24	-6	-17	/
CCN(C[C@H]1N[C@@](CC)(C(=O)OC)[C@H]2C(=O)N(Cc3ccccc3)C(=O)[C@@H]12)C(=O)COc1ccccc1	3	9	3	3	-10	/
Oc1ccc(N=Nc2ccccc2C(F)(F)F)c2cccnc12	-3	2	54*	2	7	75*
